SUMO1-SIM PPI = SUMO1-SIM interaction modulation | P63165 | SUMO1 binding to a labelled peptide, TR-FRET, 1 h | inhibition, % at 20 µM | 360,000 compounds, 0.33% hits | AID 602429; in the data active means inhibition above about 37%
Target sequence (P63165 whole entry, looked up): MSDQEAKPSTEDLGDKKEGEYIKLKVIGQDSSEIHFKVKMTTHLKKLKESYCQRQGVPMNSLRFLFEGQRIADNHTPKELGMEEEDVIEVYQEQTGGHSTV
DNMT1 inh = inhibitors of human DNMT1; DNMT1 molecular beacon, Hinp1I cleavage, fluorescence; inhibition (reported as % activation of signal), % at 10 µM; 360,000 compounds, 0.83% hits; P26358
LMPTP inh = LMPTP (human) inhibition. P24666. 360,000 compounds, 0.22% hits. recombinant LMPTP-A, OMFP fluorogenic substrate, fluorescence intensity. inhibition, % at 20 µM. AID 651560;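 active means compounds that cut the enzyme signal by at least half of the control window in the single-dose screen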
Target sequence (P24666 whole entry, looked up): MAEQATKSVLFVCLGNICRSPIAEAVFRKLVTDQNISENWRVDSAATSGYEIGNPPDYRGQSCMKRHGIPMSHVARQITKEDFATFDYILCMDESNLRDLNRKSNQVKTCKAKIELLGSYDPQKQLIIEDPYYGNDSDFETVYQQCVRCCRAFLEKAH
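Material: LMPTP-A; amount: 0.625 nM enzyme; doses: single 20 µM dose; times: reaction 50 min, room temperature, dark; technique: fluorescence intensity of OMFP turnover product; benchmarks: no-enzyme and uninhibited controls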
CSN inh = blocks human CSN-mediated cullin deneddylation | Q92905 | Purified CSN, SCF-Nedd8-OG deneddylation, fluorescence polarization | inhibition, % at 12.5 µM | 360,000 compounds, 0.38% hits | AID 651999;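 active means pattern-corrected inhibition above about 35%, with an unprinted fluorescence ratio check between 0.5 and 1.5, limit read from the data, passing the limit was not always enough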
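Assay system: purified human Csn5 enzyme expressed in HEK293T cells; Input: 0.24 nM Csn5 enzyme, final concentration; Reagent: 10 nM SCFSkp2-Nedd8OG; Compound dosing: 12.5 µM single point; Times: reaction 90 min, room temperature; Technique: fluorescence polarization readout.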
STEP block = blocks human striatal-enriched tyrosine phosphatase. AID 588621. recombinant STEP, OMFP fluorogenic substrate, fluorescence. 360,000 compounds, 0.25% hits. inhibition, % at 20 µM. P54829;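 active means inhibition at 20 µM, scaled per plate between control wells, above about 37%, limit read from the data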
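Assay system: isolated STEP enzyme / Timing: 20 min at room temperature, dark / Doses: 20 µM, 1% DMSO / Technique: fluorescence intensity, excitation 480 nm, emission 540 nm / Reagent: fluorogenic phosphatase substrate OMFP at 25 µM final / Measure: percent inhibition scaled to no-enzyme and uninhibited-enzyme controls, plate-pattern corrected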
Scp1 inh = inhibitors of human Scp-1 phosphatase. Recombinant Scp1, phosphopeptide, malachite green phosphate absorbance. inhibition, % at 20 µM. 340,000 compounds, 0.88% hits;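 active means inhibition above about 50% at 20 µM, limit read from the data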
Target sequence (Q9GZU7 76-261 limits assumed): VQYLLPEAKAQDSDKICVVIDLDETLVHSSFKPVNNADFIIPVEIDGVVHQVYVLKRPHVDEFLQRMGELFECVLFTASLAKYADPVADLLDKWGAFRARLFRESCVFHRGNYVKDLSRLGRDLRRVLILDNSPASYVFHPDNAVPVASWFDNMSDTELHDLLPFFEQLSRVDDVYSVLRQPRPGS
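Times: enzyme reaction 45 min at room temperature, colour 5 min, stabilisation 30 min. Material: SCP-1 catalytic fragment, aa 76-261. Medium: Acidic Tris acetate buffer with magnesium and detergent. Signal: colorimetric free-phosphate detection, absorbance 630 nm. Read-out basis: % inhibition of SCP-1 phosphate liberation. Reagent: Phosphorylated 17-residue peptide substrate.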
STEP inh conf = confirmation of human STEP phosphatase inhibitors. shares compounds with STEP block. recombinant STEP, OMFP fluorogenic substrate, fluorescence. inhibition, % at 20 µM. 520 compounds, 32% hits. AID 623866; call rule not given here
CSN deneddyl val = Csn5 (human) deneddylation inhibition, single-concentration validation | inhibition, % at 16.6 µM | AID 720654 | Csn5 deneddylation of SCF-Nedd8OG, fluorescence polarization, 90 min | shares compounds with CSN inh | 540 compounds, 62% hits
MMP2 cntr CSN = MMP-2 (human) inhibition, counter-screen for CSN hits; shares compounds with CSN inh; recombinant MMP-2, FRET substrate fluorescence, 60 min; inhibition, % at 16.6 µM; 540 compounds, 33% hits;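 active means corrected plate-normalized z-score of 5 or more, or -5 or less, or inhibition of 15% or more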
Thrombin counter = blocks bovine thrombin in a CSN deneddylation counter-screen. shares compounds with CSN inh. bovine thrombin cleavage of Ub4-pepOG, fluorescence polarization. inhibition, % at 16.6 µM. 540 compounds, 49% hits. AID 720656;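 active means inhibition at or above a set limit, with a fluorescence interference ratio between 0.5 and a set maximum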
A number is an active result; - = inactive; . = no result shown; ! = repeats disagree. Compounds with a hit are over-represented: about 2% of the library has one in this group of screens. Unless noted, no stated cut-off is given here; in the data, active means inhibition above about 50%; inactive means the rest.

SMILES	SUMO1-SIM PPI	DNMT1 inh	LMPTP inh	CSN inh	STEP block	Scp1 inh	CSN deneddyl val	MMP2 cntr CSN	Thrombin counter	others
CCc1ccc(N2C(=O)NC(=O)/C(=C\C=C\c3ccco3)C2=O)cc1	-	138	-	86	-	-	-	-	-
COP(=O)(OC)C(NS(=O)(=O)c1ccccc1)C(Cl)(Cl)Cl (configuration not stated)	-	-	-	-	-	-	.	.	.
NP(=O)(Nc1ccccc1)Nc1ccccc1	-	-	-	-	-	-	.	.	.
CCN(CC)c1ccc(/C=C2\C(=O)NC(=O)N(Cc3ccco3)C2=O)cc1	-	-	-	54	-	-	85	-	-
CC[N+]12CCC(CC1)C(C(O)(c1ccccc1)c1ccccc1)C2 (configuration not stated)	-	-	-	-	-	-	.	.	.
Cc1cc(/C=C2\C(=O)NC(=O)N(c3ccc(F)cc3)C2=O)c(C)n1-c1cccc(C(=O)O)c1	-	-	-	-	-	-	.	.	.
O=C1NC(=O)N(c2ccc3c(c2)OCO3)C(=O)/C1=C\c1ccc(N2CCCCC2)o1	-	-	-	89	-	-	138	-	-
C[C@H]1[C@H](OC(=O)CCC(=O)NCc2ccc(C(=O)O)cc2)O[C@@H]2O[C@@]3(C)CC[C@H]4[C@H](C)CC[C@@H]1C24OO3	-	-	-	-	-	-	.	.	.
CN(C)[C@@H]1C(=O)C(C(N)=O)=C(O)[C@@]2(O)C(=O)C3=C(O)c4c(O)cccc4[C@@](C)(O)C3[C@H](O)C12 (some centres not stated)	59!	89!	64	37!	-	-	89	-	-
COc1ccc2nc(/N=C/c3c(O)n(-c4cccc(Cl)c4)c(=O)[nH]c3=O)sc2c1	-	-	-	-	-	-	.	.	.
CC(=NCCCn1ccnc1)c1c(O)n(C)c(=O)n(C)c1=O	-	-	-	-	-	-	.	.	.
O=C(COc1ccc(Br)cc1)N1CCN(Cc2ccc3c(c2)OCO3)CC1	-	-	-	-	-	-	.	.	.
Cc1cccc(-n2c(/C=C/c3ccc([N+](=O)[O-])o3)nc3ccccc3c2=O)c1	-	-	-	-	-	-	.	.	.
NN=C1C(Cl)=C(Cl)C(Cl)=C1Cl	-	108	84	-	72	.	.	.	.	STEP inh conf=67
O=C1NC(=O)N(Cc2ccc(F)cc2)C(=O)/C1=C\C=C\c1ccco1	-	-	-	99	-	-	73	-	17
CC1=C(O)C(=O)C=C2C1=CC=C1C2(C)CCC2(C)C3CC(C)(C(=O)O)CCC3(C)CCC12C (configuration not stated)	-	-	-	42	-	-	.	-	-
CCc1ccccc1N1C(=O)/C(=C/c2ccc(N3CCN(C)CC3)o2)C(=O)NC1=S	-	-	-	128	-	-	-	-	77
O=c1c2ccccc2nc(/C=C/c2ccc([N+](=O)[O-])o2)n1-c1ccc(O)cc1	-	-	-	50	-	-	65	-	46
Cn1c(O)c(/C=C/C=Nc2ccccc2)c(=O)n(C)c1=S	-	-	-	75	-	-	.	-100	-
Cc1cc(N(CCCl)CCCl)ccc1C=Cc1ccncn1	-	-	-	41	-	-	53	-	37
CCCCn1c(NS(=O)(=O)c2ccccc2)c(C(=O)OCC)c2nc3ccccc3nc21	49	68	-	63	-	-	103	-	-
COc1cc2c3c(c1OC)-c1cc(O)ccc1CC3NCC2 (configuration not stated)	-	-	-	-	-	-	.	.	.
CCOP(=O)(OCC)C1(O)C(=O)Nc2ccccc21 (configuration not stated)	-	-	-	-	-	-	.	.	.
Clc1cccc(N2Cc3cc(-c4ccccc4)ccc3-n3nncc3C2)c1	-	-	-	69	-	.	66	-	25
Cc1cc(C(=O)N=Nc2c(O)n(C)c3ccccc23)c(C)o1	-	-	-	-	-	-	.	.	.
Cc1ccsc1C(=O)C1CCCN(Cc2sc(N(C)C)nc2Cl)C1 (configuration not stated)	-	-	-	-	-	-	.	.	.
Cn1ncnc2c(=O)n(C)c(=O)nc1-2	-	109	75	74	85	-	-	-	-
O=S(=O)(c1cccc(C(F)(F)F)c1)N1Cc2ccccc2-n2nncc2C1	-	-	-	-	-	.	.	.	.

From PubChem BioAssay
